Source: ChEMBL document CHEMBL4725388, “Characterization of Aminobenzylphenols as Protein Disulfide Isomerase Inhibitors in Glioblastoma Cell Lines” (J Med Chem, 2020)

Assays:
[1] = target: Protein disulfide-isomerase (Homo sapiens, UniProt P07237); assay: Inhibition of recombinant human wild-type N-terminal His-tagged PDIA1 expressed in Escherichia coli strain BL21(DE3) using bovine insulin as substrate preincubated for 1 hr followed by substrate addition
Outline: (§1)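 IC50 from dose-response curves; PDI reductase assay for enzyme, MTT in U-87 MG cells for cytotoxicity; mean ± SD of at least three independent experiments.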

U-87 MG = assay: Cytotoxicity against human U-87 MG cells assessed as growth inhibition measured after 72 hrs by MTT assay; assay type: functional, cell-based, U-87MG ATCC; outline: as §1

Sequence of Protein disulfide-isomerase (P07237 whole entry): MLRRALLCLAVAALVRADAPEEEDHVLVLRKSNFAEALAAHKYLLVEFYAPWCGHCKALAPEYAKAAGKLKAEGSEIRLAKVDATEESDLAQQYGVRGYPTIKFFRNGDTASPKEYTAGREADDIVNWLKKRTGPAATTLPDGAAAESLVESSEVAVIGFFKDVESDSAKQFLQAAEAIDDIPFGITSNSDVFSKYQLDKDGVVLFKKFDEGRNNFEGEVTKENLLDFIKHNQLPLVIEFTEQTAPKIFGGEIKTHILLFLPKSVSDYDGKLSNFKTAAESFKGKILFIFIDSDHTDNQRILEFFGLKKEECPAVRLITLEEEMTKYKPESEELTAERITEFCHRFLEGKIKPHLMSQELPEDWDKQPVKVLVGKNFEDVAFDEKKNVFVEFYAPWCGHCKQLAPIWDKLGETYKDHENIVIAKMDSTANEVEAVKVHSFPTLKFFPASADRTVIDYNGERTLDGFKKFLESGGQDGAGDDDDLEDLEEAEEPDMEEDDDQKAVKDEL

SMILES	IC50 [1] [nM]	IC50 (U-87 MG) [nM]
COc1ccccc1C(c1cc2c(cc1O)OCO2)N1CCOCC1 (stereo unspecified)	330	27700
COc1ccc(C(c2cc3c(cc2O)OCO3)N2CCOCC2)cc1 (stereo unspecified)	130	> 10000
Oc1c(C(Nc2ccccc2)c2ccccc2)ccc2cccnc12 (stereo unspecified)	110	> 10000
Oc1ccc2[nH]ncc2c1C(c1ccc(F)cc1)N1CCCCC1 (stereo unspecified)	350	–
Cc1ccnc(NC(c2ccccc2C)c2ccc3cccnc3c2O)c1 (stereo unspecified)	> 40000	> 10000
Oc1c(C(c2ccc(F)cc2)N2CCCCC2)ccc2ccoc12 (stereo unspecified)	560	–
Oc1cc2c(cc1C(Nc1ccccn1)c1ccc3c(c1)OCO3)OCO2 (stereo unspecified)	72	> 10000
Oc1ccc2ccncc2c1C(c1ccc(F)cc1)N1CCCCC1 (stereo unspecified)	10200	–
Oc1cccc(C(Nc2ccccn2)c2ccc3cccnc3c2O)c1Cl (stereo unspecified)	370	> 10000
Oc1c(C(c2ccc(F)cc2)N2CCCCC2)ccc2c1CCC2 (stereo unspecified)	> 10000	–
Cc1ccnc(NC(c2ccc(F)cc2)c2ccc3cccnc3c2O)c1 (stereo unspecified)	140	> 10000
COc1ccccc1NC(c1ccccc1)c1ccc2cccnc2c1O (stereo unspecified)	390	> 10000
Oc1cc2c(cc1C(c1ccc3c(c1)OCO3)N1CCCCC1)OCO2 (stereo unspecified)	350	> 10000
COc1ccc(C(c2cc3c(cc2O)OCO3)N2CCCC2)c(OC)c1 (stereo unspecified)	360	> 30000
Cc1ccc(C(Nc2ccccn2)c2ccc3cccnc3c2O)cc1 (stereo unspecified)	460	> 10000
COc1ccc(C(c2cc3c(cc2O)OCO3)N2CCCC2)cc1 (stereo unspecified)	1520	22600
Oc1c(C(c2ccc(F)cc2)N2CCCCC2)ccc2cnccc12 (stereo unspecified)	610	–
Oc1cc2c(cc1C(c1ccc(Cl)cc1)N1CCOCC1)OCO2 (stereo unspecified)	92	> 30000
CN(C)c1cccc(C(c2ccc(F)cc2)N2CCCCC2)c1O (stereo unspecified)	> 30000	–
Oc1ccc2scnc2c1C(c1ccc(F)cc1)N1CCCCC1 (stereo unspecified)	> 100000	–
Cc1ccc(C)c(C(Nc2ccccn2)c2ccc3cccnc3c2O)c1 (stereo unspecified)	730	13800
Cc1ccnc(NC(c2ccc3cccnc3c2O)c2c(F)cccc2Cl)c1 (stereo unspecified)	> 40000	20600
Oc1c(C(c2ccc3c(c2)CCC3)N2CCCCC2)ccc2ccoc12 (stereo unspecified)	410	–
COc1cccc(C(c2cc3c(cc2O)OC(F)(F)O3)N2CCOCC2)c1OC (stereo unspecified)	510	–
COc1ccc(C(Nc2ncccn2)c2cc3c(cc2O)OCO3)cc1 (stereo unspecified)	1300	> 10000

SMILES	IC50 [1] [nM]	IC50 (U-87 MG) [nM]
Oc1ccccc1C(c1cc2c(cc1O)OCO2)N1CCOCC1 (stereo unspecified)	340	> 30000
Oc1c(C(c2ccc3c(c2)OC(F)(F)O3)N2CCCCC2)ccc2ccoc12 (stereo unspecified)	< 200	–
Oc1c(C(c2ccc(F)cc2)N2CCCCC2)ccc2c1OCCO2 (stereo unspecified)	290	–
Cc1ccnc(NC(c2ccccc2)c2ccc3cccnc3c2O)c1 (stereo unspecified)	< 200	> 10000
COc1ccc(C(c2cc3c(cc2O)OCO3)N2CCCCC2)cc1OC (stereo unspecified)	960	24800
Cc1ccnc(NC(c2ccc3cccnc3c2O)c2c(Cl)cccc2Cl)c1 (stereo unspecified)	> 40000	7200
Oc1cc2c(cc1C(c1ccc(F)cc1)N1CCCCC1)CCCC2 (stereo unspecified)	> 100000	–
COc1cc(C(Nc2ccc(C)cn2)c2ccc3cccnc3c2O)cc(OC)c1O (stereo unspecified)	180	7400
COc1cccc(C(Nc2ccccn2)c2ccc3cccnc3c2O)c1 (stereo unspecified)	2860	11900
CN(C)c1ccc(C(c2cc3c(cc2O)OCO3)N2CCCCC2)cc1 (stereo unspecified)	1270	24700
Oc1ccc2[nH]ncc2c1C(c1ccc(-n2cccc2)cc1)N1CCCCC1 (stereo unspecified)	290	–
Oc1cc2c(cc1C(c1ccc(F)cc1)N1CCCCC1)OCCO2 (stereo unspecified)	670	–
CCc1ccc(C(Nc2cc(C)ccn2)c2ccc3cccnc3c2O)cc1 (stereo unspecified)	5390	8900
Oc1cc2c(cc1C(c1ccc(F)cc1)N1CCOCC1)OCO2 (stereo unspecified)	230	> 30000
COc1cccc(C(c2cc3c(cc2O)OCO3)N2CCCC2)c1O (stereo unspecified)	1650	> 10000
O=[N+]([O-])c1ccc(C(c2c(O)ccc3[nH]ncc23)N2CCCCC2)cc1 (stereo unspecified)	520	–
Cc1ccnc(NC(c2cccc(F)c2)c2ccc3cccnc3c2O)c1 (stereo unspecified)	350	9200
Oc1cc2c(cc1C(c1ccc(F)cc1)N1CCCCC1)OCO2 (stereo unspecified)	270	> 30000
Oc1ccc2cnccc2c1C(c1ccc(F)cc1)N1CCCCC1 (stereo unspecified)	> 100000	–
Oc1c(C(Nc2ccccn2)c2ccccc2Cl)ccc2cccnc12 (stereo unspecified)	500	9400
Oc1cc2c(cc1C(c1ccc3c(c1)OCO3)N1CCCC1)OCO2 (stereo unspecified)	23	> 30000
COc1cc(C(c2cc3c(cc2O)OCO3)N2CCOCC2)ccc1O (stereo unspecified)	230	27100
Oc1cc2c(cc1C(c1ccc3c(c1)OCO3)N1CCOCC1)OCO2 (stereo unspecified)	< 200	> 30000
COc1ccc(C(c2cc3c(cc2O)OCO3)N2CCCCC2)c(OC)c1 (stereo unspecified)	2590	> 30000
COc1cccc(C(c2cc3c(cc2O)OCO3)N2CCOCC2)c1O (stereo unspecified)	900	> 10000

SMILES	IC50 [1] [nM]	IC50 (U-87 MG) [nM]
Cc1ccnc(NC(c2ccc(C(F)(F)F)cc2)c2ccc3cccnc3c2O)c1 (stereo unspecified)	26500	2100
Oc1c(C(c2ccc(C(F)(F)F)cc2)N2CCCCC2)ccc2ccoc12 (stereo unspecified)	300	–
Oc1ccc(C(c2cc3c(cc2O)OCO3)N2CCNCC2)cc1 (stereo unspecified)	680	> 30000
CNC(=O)NC(c1ccc(F)cc1)c1cc2c(cc1O)OCO2 (stereo unspecified)	> 30000	> 10000
Oc1cc2c(cc1C(c1ccc(F)cc1)N1CCCC1)OCO2 (stereo unspecified)	< 200	> 30000
Oc1ccc2[nH]ncc2c1C(c1ccc(-c2cncnc2)cc1)N1CCCCC1 (stereo unspecified)	830	–
COc1cc(C(Nc2ccccn2)c2cc3c(cc2O)OCO3)cc(OC)c1O (stereo unspecified)	170	> 10000
Oc1c(C(c2ccc(F)cc2)N2CCCCC2)ccc2scnc12 (stereo unspecified)	570	–
COc1cc(C(Nc2ncccn2)c2cc3c(cc2O)OCO3)cc(OC)c1O (stereo unspecified)	2200	> 10000
Oc1cc2c(cc1C(c1ccc(F)cc1)n1ccnc1)OCO2 (stereo unspecified)	670	> 10000
Cc1ccnc(NC(c2ccc([N+](=O)[O-])cc2)c2ccc3cccnc3c2O)c1 (stereo unspecified)	530	3400
COc1cc(C(c2cc3c(cc2O)OCO3)N2CCCCC2)cc(OC)c1OC (stereo unspecified)	700	> 10000
Oc1ccc2[nH]ncc2c1C(c1ccc(C(F)(F)F)cc1)N1CCCCC1 (stereo unspecified)	710	–
Oc1ccc2ncccc2c1C(c1ccc(F)cc1)N1CCCCC1 (stereo unspecified)	> 30000	–
CC(=O)c1cc2ccc(C(c3ccc(F)cc3)N3CCCCC3)c(O)c2o1 (stereo unspecified)	1230	–
Oc1ccc2[nH]ncc2c1C(c1ccc(-c2nccs2)cc1)N1CCCCC1 (stereo unspecified)	340	–
Oc1ccc2[nH]ccc2c1C(c1ccc(F)cc1)N1CCCCC1 (stereo unspecified)	1810	–
Oc1cc2c(cc1C(c1ccc(F)cc1)N1CCCCC1)NCC2 (stereo unspecified)	7010	–
Oc1c(C(c2ccc(F)cc2)N2CCCCC2)ccc2nccnc12 (stereo unspecified)	660	–
Oc1c(C(c2ccc(F)cc2)N2CCCCC2)ccc2c1OCO2 (stereo unspecified)	2830	–
Oc1ccc2nccnc2c1C(c1ccc(F)cc1)N1CCCCC1 (stereo unspecified)	> 100000	–
Oc1c(C(c2ccc(F)cc2)N2CCCCC2)ccc2cncnc12 (stereo unspecified)	4860	–
Oc1cc(F)ccc1C(c1ccc2ccoc2c1O)N1CCCCC1 (stereo unspecified)	1070	–
